Data set [1] concerns 3T3-L1. Put plainly: Reduction in lipid accumulation in mouse 3T3L1 cells at 10 uM by Oil Red O staining-based absorbance method relative to control. It is filed as functional. The method in brief: (§1)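 3T3-L1 preadipocytes differentiated to mature adipocytes, then treated with compound (screen at 10 μM; concentration series 10, 20, 40, 80 μM). Lipid stained with Oil Red O, dye extracted and absorbance read at 492 nm; microscopic images also taken. Compared with vehicle; mean ± SD of two independent experiments.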

Data set [2] has as its system 3T3-L1. Put plainly: Cytotoxicity against mouse 3T3L1 cells assessed as effect on cell viability at 10 uM after 48 hrs by MTT assay. Format: cell-based. The settings on record: 3t3-l1, 48 h. The method in brief:
(§2)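 3T3-L1 preadipocytes incubated 48 h with 5, 10, 20 or 40 μM compound; viability read by MTT assay against 0.1% DMSO-treated control cells. Mean ± SD of three independent experiments.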

In data set [3] the test system is 3T3-L1. Put plainly: Cytotoxicity against mouse 3T3L1 cells assessed as reduction in cell viability at 40 uM after 48 hrs by MTT assay. Format: cell-based. The settings on record: 3t3-l1, 48 h. The method in brief: as §2
For data set [4], the target named is T1, Bile acid receptor (Homo sapiens) (UniProt Q96RI1).
T1 sequence (whole entry): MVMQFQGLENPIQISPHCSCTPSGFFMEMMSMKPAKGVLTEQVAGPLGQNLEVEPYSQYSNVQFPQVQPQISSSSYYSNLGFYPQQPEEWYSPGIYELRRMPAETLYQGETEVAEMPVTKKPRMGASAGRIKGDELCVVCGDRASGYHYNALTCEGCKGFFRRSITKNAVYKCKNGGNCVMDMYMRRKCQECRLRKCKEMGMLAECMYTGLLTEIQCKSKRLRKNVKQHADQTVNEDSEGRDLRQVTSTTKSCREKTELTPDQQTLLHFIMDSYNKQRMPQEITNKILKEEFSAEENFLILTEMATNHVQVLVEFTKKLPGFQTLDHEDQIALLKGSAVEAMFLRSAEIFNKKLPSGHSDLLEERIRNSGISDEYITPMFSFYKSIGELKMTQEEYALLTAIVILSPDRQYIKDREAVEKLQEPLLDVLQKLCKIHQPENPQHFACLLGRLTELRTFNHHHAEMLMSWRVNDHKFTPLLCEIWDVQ
Put plainly: Transactivation of FXR (unknown origin) at 10 uM by cell-based dual luciferase reporter gene assay. The method in brief:
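Cell-based FXR transactivation measured with a dual-luciferase reporter system; cells exposed to 10 μM compound. Mean ± SEM, n = 3.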
(In a reporter assay the amount or activity of a reporter protein is the signal.)

Data set [5] relates to 3T3-L1. The data set is described as follows: Reduction in lipid accumulation in mouse 3T3L1 cells by Oil Red O staining-based absorbance method. Format: functional, cell-based. The method in brief:
as §1

Data set [6] has as its target T1, Bile acid receptor (Homo sapiens). Put plainly: Agonist activity against FXR in human HepG2 cells assessed as up-regulation of SHP mRNA expression at 10 uM by RT-PCR analysis. It is filed as cell-based. The method in brief: (§3)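 HepG2 cells exposed to test agent at 10 μM; mRNA of FXR and FXR-regulated genes SHP, BSEP and SREBP-1c quantified by real-time PCR relative to vehicle. Mean ± SEM, n = 3.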

The target is the same in data set [7]. The data set is described as follows: Agonist activity against FXR in human HepG2 cells assessed as up-regulation of BSEP mRNA expression at 10 uM by RT-PCR analysis. It is filed as cell-based. The method in brief:
as §3

Data set [8] relates to HepG2. The data set is described as follows: Induction of cell proliferation in human HepG2 cells at <20 uM. It is filed as functional, cell-based.
Data set [9] has as its system 3T3-L1. The data set is described as follows: Reduction in lipid accumulation in mouse 3T3L1 cells at 80 uM by Oil Red O staining-based absorbance method relative to control. It is filed as functional. More on the design: scale not given: the % may be the effect or the level left. The method in brief:
as §1

Data set [10] has as its system HepG2. Put plainly: Up-regulation of FXR mRNA expression in human HepG2 cells at 10 uM by RT-PCR analysis. Format: functional, cell-based. The method in brief: as §3
Data set [11] deals with T1, Bile acid receptor (Homo sapiens). The data set is described as follows: Agonist activity against FXR in human HepG2 cells assessed as down regulation of SREBP-1c mRNA expression at 10 uM by RT-PCR analysis. Format: cell-based. The method in brief:
as §3

The subject of data set [12] is 3T3-L1. Put plainly: Reduction in lipid accumulation in mouse 3T3L1 cells at 10 to 80 uM by Oil Red O staining-based microscopic analysis. It is filed as functional, cell-based. The method in brief:
as §1

A short description of data set [13]: Hepatotoxicity in human HepG2 cells assessed as reduction in cell viability at 80 uM. It is filed as toxicity, cell-based. As to conditions: hepg2, 80 µM.
Data set [14] has as its system 3T3-L1. The data set is described as follows: Increase in cell viability of mouse 3T3L1 cells at 5 uM after 48 hrs by MTT assay. It is filed as functional, cell-based. The method in brief: as §2
(In general: Tetrazolium dyes change colour on reduction, which living cells bring about.)

SMILES strings stand for the structures. The source made the active and inactive calls. No cut-off for these calls is given here.

Regarding `CCNC(=O)c1ccc(-c2coc3cc(OCc4c(-c5c(Cl)cccc5Cl)noc4C(C)C)ccc3c2=O)cc1`, the result with 3T3-L1 [1] was Active. Besides, the Activity entry in the data set on 3T3-L1 [2] and in the data set with 3T3-L1 [3] was “Non-Toxic” in each case.
As to `CC(C)c1onc(-c2c(Cl)cccc2Cl)c1COc1ccc2c(=O)c(-c3ccc([N+](=O)[O-])cc3)coc2c1`, the result with 3T3-L1 [1] was Active. The Activity result in the data set with 3T3-L1 [2] and in the data set with 3T3-L1 [3] was “Non-Toxic” throughout.
With `COc1ccc(-c2coc3cc(OCc4c(-c5c(Cl)cccc5Cl)noc4C(C)C)ccc3c2=O)cc1`, in the data set with 3T3-L1 [1], the result was Active. In addition, the Activity entry with 3T3-L1 [2] and with 3T3-L1 [3] was “Non-Toxic” throughout.
Regarding `COC(=O)c1ccc(-c2coc3cc(OCc4c(-c5c(Cl)cccc5Cl)noc4C(C)C)ccc3c2=O)cc1`, the outcome in the data set with 3T3-L1 [1] was Active. For the same compound, the Activity result in the data set on 3T3-L1 [2] and in the data set with 3T3-L1 [3] was “Non-Toxic” each time.
With `CCOC(=O)COc1ccc(-c2coc3cc(OCc4c(-c5c(Cl)cccc5Cl)noc4C(C)C)ccc3c2=O)cc1`, the result in the data set on 3T3-L1 [1] was Active. The Activity result with 3T3-L1 [2] and in the data set with 3T3-L1 [3] was “Non-Toxic” each time.
For the compound `CC(C)c1onc(-c2c(Cl)cccc2Cl)c1COc1ccc2c(=O)c(-c3ccc(C(=O)O)cc3)coc2c1`, in the data set on 3T3-L1 [1], the result was Active. Moreover, the Activity result in the data set with 3T3-L1 [2] and in the data set on 3T3-L1 [3] was “Non-Toxic” each time.
As to `CNC(=O)c1ccc(-c2coc3cc(OCc4c(-c5c(Cl)cccc5Cl)noc4C(C)C)ccc3c2=O)cc1`, the outcome with 3T3-L1 [1] was Active. In addition, the Activity entry in the data set with 3T3-L1 [2] and with 3T3-L1 [3] was “Non-Toxic” each time.
Turning to `CC(C)c1onc(-c2c(Cl)cccc2Cl)c1COc1ccc2c(=O)c(-c3ccc(O)cc3)coc2c1`, the outcome with 3T3-L1 [1] was Active. The Activity result in the data set on 3T3-L1 [2] is recorded as “Non-Toxic”; with 3T3-L1 [3], “Toxic”.
For the compound `CC(C)c1onc(-c2c(Cl)cccc2Cl)c1COc1ccc2c(=O)c(-c3ccc(F)cc3)coc2c1`, the Activity result in the data set on 3T3-L1 [2] and with 3T3-L1 [3] was “Non-Toxic” each time.
Regarding `CC(C)c1onc(-c2c(Cl)cccc2Cl)c1COc1ccc(/C=C/c2cccc(C(=O)O)c2)c(Cl)c1`, the result (in [4]; with 3T3-L1 [1]) was Active. In addition, in the data set on 3T3-L1 [2], the Activity entry is “Non-Toxic”.
As to `CC(C)c1onc(-c2c(Cl)cccc2Cl)c1COc1ccc2c(=O)c(-c3ccc(OCC(=O)O)cc3)coc2c1`, the result in the data set with 3T3-L1 [1] was Active. Further, the Activity result in the data set with 3T3-L1 [2] and with 3T3-L1 [3] was “Non-Toxic” in each case.
Take `CC(C)c1onc(-c2c(Cl)cccc2Cl)c1COc1ccc2c(=O)c(-c3ccc(C(=O)N(C)C)cc3)coc2c1`: the Activity result in the data set with 3T3-L1 [5] is “Dose-dependent effect”; in the data set with 3T3-L1 [9] it was >50%; in [13], “Non-Toxic”; in the data set with 3T3-L1 [2] it was “Non-Toxic”; in the data set with 3T3-L1 [3], “Non-Toxic”. Also, the result (in data set [4]; in data set [6]; in data set [7]; with HepG2 [8]; in the data set with HepG2 [10]; in the data set with 3T3-L1 [1]) was Active. The result (in data set [11]; with 3T3-L1 [12]) was Active.
As for `CC(C)c1onc(-c2c(Cl)cccc2Cl)c1COc1ccc2c(=O)c(-c3ccc(C(=O)NC4CC4)cc3)coc2c1`, the outcome with 3T3-L1 [1] and in the data set with 3T3-L1 [14] was Active. Besides, the Activity entry with 3T3-L1 [2] and in the data set on 3T3-L1 [3] was “Non-Toxic” each time.

Values taken from ChEMBL document CHEMBL4257574, “Structure-guided design and synthesis of isoflavone analogs of GW4064 with potent lipid accumulation inhibitory activities” (Bioorg Med Chem Lett, 2018).
